From ChEMBL document CHEMBL4257585, “Structure-Activity Relationships of Photoswitchable Diarylethene-Based β-Hairpin Peptides as Membranolytic Antimicrobial and Anticancer Agents” (J Med Chem, 2018)
Values after ≈ are worked out from the molar mass of the structure shown.

What was measured:
[1] = Therapeutic index, ratio of HC50 for human RBC to MIC for Bacillus subtilis DSM 347; assay type: toxicity; details: human red blood cells versus Bacillus subtilis DSM 347
In short: (§1)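 Ratio of HC50 (RBC) to HeLa IC50 or to MIC against B. subtilis or E. coli; values measured in mg/mL and recalculated to μM, 2-fold dilution without curve fitting, accuracy within a factor of 2.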

[2] = Hemolytic activity against human RBC assessed as hemolysis after 30 mins by colorimetric method; assay type: ADME, cell-based, Erythrocyte; details: human red blood cells (erythrocytes)
In short: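 Human erythrocytes washed twice in isotonic 172 mM Tris-HCl, pH 7.6; peptides dissolved in DMSO, diluted in buffer, two independent 10-step 2-fold series from 256 or 192 μg/mL. HC50 extrapolated as 50% hemolysis concentration.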

HeLa = test: Cytotoxicity against human HeLa cells assessed as reduction in cell viability after 24 hrs by MTT assay; assay type: functional, cell-based
In short: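 HeLa cells seeded at about 5 × 10^4 cells/mL in DMEM with 10% FBS, 2 mM glutamine, gentamicin; 24 h adaptation (37 °C, 5% CO2), then 24 h peptide exposure. MTT 4 h, formazan in DMSO read at 570 nm. 2-fold series 256–0.5 (open) or 512–1 μg/mL (closed), four repetitions; IC50 extrapolated from killing curves. Closed form handled in dim light.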

Bacillus subtilis = test: Antimicrobial activity against Bacillus subtilis DSM 347 after 22 hrs by resazurin dye based spectrophotometry; assay type: functional; details: DSM 347, 22 h
In short: (§2)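 2-fold broth microdilution in Mueller–Hinton medium; peptide stocks 1024 μg/mL in 50% ethanol. Exponential-phase cultures diluted to OD550 0.2, then 1:100 (B. subtilis) or 1:1000 (E. coli), giving 5 × 10^5 CFU/mL per well. Incubated 22 h, 37 °C, static; then resazurin (0.2 mg/mL solution) added for 2 h at 37 °C, read visually and spectrophotometrically. Tested in both photoforms.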

Escherichia coli = test: Antimicrobial activity against Escherichia coli DSM 1103 after 22 hrs by resazurin dye based spectrophotometry; assay type: functional; details: DSM 1103, 22 h; in short: as §2
[3] = Selective ratio of HC50 for human RBC to IC50 for human HeLa cells; assay type: toxicity; details: human red blood cells versus HeLa cells; in short: as §1
[4] = Therapeutic index, ratio of HC50 for human RBC to MIC for Escherichia coli DSM 1103; assay type: toxicity; details: human red blood cells versus Escherichia coli DSM 1103; in short: as §1

| SMILES | selectivity ratio [1] | HC50 at 0.5 h [2] | IC50 (HeLa) | MIC (Bacillus subtilis) | MIC (Escherichia coli) | selectivity ratio [3] | selectivity ratio [4] |
| --- | --- | --- | --- | --- | --- | --- | --- |
| Cc1sc2cc1C1=C(CCC1)c1cc(sc1C)C(=O)[C@H]1CCCN1C(=O)[C@H](C(C)C)NC(=O)[C@H](CCCN)NC(=O)[C@H](C(C)C)NC(=O)[C@@H]1CCCN1C(=O)[C@@H](Cc1ccccc1)NC(=O)[C@H](C(C)C)NC(=O)[C@H](CCCN)NC(=O)[C@H](CC(=O)NC(C)C)NC2=O | 51 | 153 µM | 66 µM | 3 µM (≈ 3.93 µg/mL) | 98 µM (≈ 128 µg/mL) | 2.3 | 1.6 |
| CC(C)C(=O)NCC[C@@H]1NC(=O)C2=CC3=C4CCCC4=C4C=C(S[C@]4(C)[C@@]3(C)S2)C(=O)[C@H]2CCCN2C(=O)[C@H](C(C)C)NC(=O)[C@H](CCCN)NC(=O)[C@H](C(C)C)NC(=O)[C@@H]2CCCN2C(=O)[C@@H](Cc2ccccc2)NC(=O)[C@H](C(C)C)NC(=O)[C@H](CCCN)NC1=O | 8.1 | 387 µM | 194 µM | 48 µM (≈ 63.5 µg/mL) | 194 µM (≈ 257 µg/mL) | 2 | 2 |
| CC[C@H](C)[C@@H]1NC(=O)C2=CC3=C4CCCC4=C4C=C(S[C@]4(C)[C@@]3(C)S2)C(=O)[C@H]2CCCN2C(=O)[C@H](CC(C)C)NC(=O)[C@H](CCCN)NC(=O)[C@H]([C@@H](C)CC)NC(=O)[C@@H]2CCCN2C(=O)[C@H]2CCCN2C(=O)[C@H](CC(C)C)NC(=O)[C@H](CCCN)NC1=O | 20 | 120 µM | 64 µM | 6 µM (≈ 7.55 µg/mL) | 203 µM (≈ 256 µg/mL) | 1.9 | 0.6 |
| Cc1sc2cc1C1=C(CCC1)c1cc(sc1C)C(=O)[C@H]1CCCN1C(=O)[C@H]([C@@H](C)O)NC(=O)[C@H](C13CC4CC(CC(C4)C1)C3)NC(=O)[C@H](CCCN)NC(=O)[C@@H]1CCCN1C(=O)[C@@H](Cc1ccccc1)NC(=O)[C@H](CCCN)NC(=O)[C@H](C13CC4CC(CC(C4)C1)C3)NC(=O)[C@H](CCCN)NC2=O | 2 | 4 µM | 9 µM | 2 µM (≈ 2.91 µg/mL) | 25 µM (≈ 36.3 µg/mL) | 0.4 | 0.2 |
| CC(C)[C@@H]1NC(=O)C2=CC3=C4CCCC4=C4C=C(S[C@]4(C)[C@@]3(C)S2)C(=O)[C@H]2CCCN2C(=O)[C@H](C(C)C)NC(=O)[C@H](CCCN)N(C)C(=O)[C@H](C(C)C)NC(=O)[C@@H]2CCCN2C(=O)[C@@H](Cc2ccccc2)N(C)C(=O)[C@H](C(C)C)NC(=O)[C@H](CCCN)NC1=O | 32 | 192 µM | 100 µM | 6 µM (≈ 7.68 µg/mL) | 200 µM (≈ 256 µg/mL) | 1.9 | 1 |
| CC(C)NC(=O)C[C@@H]1NC(=O)C2=CC3=C4CCCC4=C4C=C(S[C@]4(C)[C@@]3(C)S2)C(=O)[C@H]2CCCN2C(=O)[C@H](C(C)C)NC(=O)[C@H](CCCN)NC(=O)[C@H](C(C)C)NC(=O)[C@@H]2CCCN2C(=O)[C@@H](Cc2ccccc2)NC(=O)[C@H](C(C)C)NC(=O)[C@H](CCCN)NC1=O | 7.8 | 391 µM | 196 µM | 49 µM (≈ 64.2 µg/mL) | 196 µM (≈ 257 µg/mL) | 2 | 2 |
| Cc1sc2cc1C1=C(CCC1)c1cc(sc1C)C(=O)[C@H]1CCCN1C(=O)[C@H](C(C)C)NC(=O)[C@H](CCCN)N(C)C(=O)[C@H](C(C)C)NC(=O)[C@@H]1CCCN1C(=O)[C@@H](Cc1ccccc1)N(C)C(=O)[C@H](C(C)C)NC(=O)[C@H](CCCN)NC(=O)[C@H](C(C)C)NC2=O | 29.5 | 59 µM | 25 µM | 2 µM (≈ 2.56 µg/mL) | 100 µM (≈ 128 µg/mL) | 2.4 | 0.6 |
| CC(C)[C@@H]1NC(=O)C2=CC3=C4CCCC4=C4C=C(S[C@]4(C)[C@@]3(C)S2)C(=O)[C@H]2CCCN2C(=O)[C@H]([C@@H](C)O)NC(=O)[C@H](CCCN)NC(=O)[C@H](C(C)C)NC(=O)[C@@H]2CCCN2C(=O)[C@@H](Cc2ccccc2)NC(=O)[C@H](C(C)C)NC(=O)[C@H](CCCN)NC1=O | 8 | 408 µM | 153 µM | 51 µM (≈ 64 µg/mL) | 204 µM (≈ 256 µg/mL) | 2.7 | 2 |
| CC[C@H](C)[C@@H]1NC(=O)c2cc(c(C)s2)C2=C(CCC2)c2cc(sc2C)C(=O)[C@H]2CCCN2C(=O)[C@H](CC(C)C)NC(=O)[C@H](CCCN)NC(=O)[C@H]([C@@H](C)CC)NC(=O)[C@@H]2CCCN2C(=O)[C@H]2CCCN2C(=O)[C@H](CC(C)C)NC(=O)[C@H](CCCN)NC1=O | 4 | 8 µM | 6 µM | 2 µM (≈ 2.52 µg/mL) | 51 µM (≈ 64.2 µg/mL) | 1.3 | 0.2 |
| C[C@]12SC3=CC1=C1CCCC1=C1C=C(S[C@@]12C)C(=O)[C@H]1CCCN1C(=O)[C@H](CCCCN)NC(=O)[C@H](C12CC4CC(CC(C4)C1)C2)NC(=O)[C@H](CCCN)NC(=O)[C@@H]1CCCN1C(=O)[C@@H](Cc1ccccc1)NC(=O)[C@H](CCCN)NC(=O)[C@H](C12CC4CC(CC(C4)C1)C2)NC(=O)[C@H](CCCN)NC3=O | 0.3 | 1 µM | 11 µM | 3 µM (≈ 4.44 µg/mL) | 8 µM (≈ 11.8 µg/mL) | 0.1 | 0.1 |
| C[C@@H](O)[C@@H]1NC(=O)[C@H](C23CC4CC(CC(C4)C2)C3)NC(=O)[C@H](CCCN)NC(=O)[C@@H]2CCCN2C(=O)[C@@H](Cc2ccccc2)NC(=O)[C@H](CCCN)NC(=O)[C@H](C23CC4CC(CC(C4)C2)C3)NC(=O)[C@H](CCCN)NC(=O)C2=CC3=C4CCCC4=C4C=C(S[C@]4(C)[C@@]3(C)S2)C(=O)[C@H]2CCCN2C1=O | 6.5 | 13 µM | 11 µM | 2 µM (≈ 2.91 µg/mL) | 13 µM (≈ 18.9 µg/mL) | 1.2 | 0.1 |
| CC[C@H](C)[C@@H]1NC(=O)C2=CC3=C4CCCC4=C4C=C(S[C@]4(C)[C@@]3(C)S2)C(=O)[C@H]2CCCN2C(=O)[C@H]([C@@H](C)CC)NC(=O)[C@H](CCCN)NC(=O)[C@H](CC(C)C)NC(=O)[C@H](CC(C)C)N(C)C(=O)[C@@H](Cc2ccccc2)NC(=O)[C@H]([C@@H](C)CC)NC(=O)[C@H](CCCN)NC1=O | 9 | 27 µM | 25 µM | 3 µM (≈ 4.02 µg/mL) | 191 µM (≈ 256 µg/mL) | 1.1 | 0.1 |
| Cc1sc2cc1C1=C(CCC1)c1cc(sc1C)C(=O)[C@H]1CCCN1C(=O)[C@H](C(C)C)NC(=O)[C@H](CCCN)NC(=O)[C@H](C(C)C)NC(=O)[C@@H]1CCCN1C(=O)[C@@H](Cc1ccccc1)NC(=O)[C@H](C(C)C)NC(=O)[C@H](CCCN)NC(=O)[C@H](CCNC(=O)C(C)C)NC2=O | 56.7 | 170 µM | 36 µM | 3 µM (≈ 3.97 µg/mL) | 97 µM (≈ 128 µg/mL) | 4.7 | 1.8 |
| Cc1sc2cc1C1=C(CCC1)c1cc(sc1C)C(=O)[C@H]1CCCN1C(=O)[C@H](CCCCN)NC(=O)[C@H](C13CC4CC(CC(C4)C1)C3)NC(=O)[C@H](CCCN)NC(=O)[C@@H]1CCCN1C(=O)[C@@H](Cc1ccccc1)NC(=O)[C@H](CCCN)NC(=O)[C@H](C13CC4CC(CC(C4)C1)C3)NC(=O)[C@H](CCCN)NC2=O | 0.3 | 1 µM | 11 µM | 3 µM (≈ 4.44 µg/mL) | 16 µM (≈ 23.7 µg/mL) | 0.1 | 0.1 |
